Published values gathered from unrelated publications.
Compare with care: the assays were run in different laboratories.
Target: Serine/threonine-protein kinase pim-3 (PIM3, Homo sapiens, UniProt Q86V86)

| SMILES | assay | setting | remaining binding |
| --- | --- | --- | --- |
| N[C@H]1CCN(c2nccc(-c3cnn4ncccc34)n2)C1 | binding | 1 µM | 79% |
| COc1ccc2c(c1)O[C@H](c1ccc(OC)c(OC)c1)C[C@@H]2NC(=O)C1(c2ccc3c(c2)OC(F)(F)O3)CC1 | cell-free assay, competition with immobilised ligand | 1 µM | 100% |
| Nc1ncc2c(n1)-c1c([nH]c3ccc(C#CC4CC4)cc13)CCCC2 | binding, competition with immobilised ligand | 1 µM | 76% |
| C[C@@H]1CN(c2ccc3ncc(-c4ccc5[nH]nc(C6CC6)c5c4)n3n2)C[C@H](C)O1 | binding, competition with immobilised ligand | 0.5 µM | 33% |
| O=C1CCc2cc(Nc3cc(OC4CCOCC4)c([N+](=O)[O-])cc3Cl)ccc2N1 | cell-free assay, competition with immobilised ligand | 1 µM | 100% |
| O=C(c1ccc(Nc2ncc(Cl)c(-c3ccc(Cl)s3)n2)cc1)N1CCC(N2CCCC2)CC1 | binding, competition with immobilised ligand | 1 µM | 73% |
| COc1ncc2cc3ccccc3nc2c1C#N | cell-free assay, competition with immobilised ligand | 5 µM | 79% |
| O=C(c1ccc(Nc2ncc(Cl)c(-c3cc4ccccc4s3)n2)cc1)N1CCC(N2CCCC2)CC1 | binding, competition with immobilised ligand | 1 µM | 75% |
| COc1ccc2c(O[C@@H]3C[C@H]4C(=O)N[C@]5(C(=O)O)CC5/C=C\CCCCC[C@H](NC(=O)OC5CCCC5)C(=O)N4C3)cc(-c3csc(NC(=O)C(C)C)n3)nc2c1C (stereo partly drawn) | cell-free assay, competition with immobilised ligand | 1 µM | 94% |
| COc1cnc(Nc2cccc(S(N)(=O)=O)c2)nc1N1CCN(c2ccccc2)C(=O)C1 | binding, competition with immobilised ligand | 1 µM | 100% |
| C=CC(=O)N1CCC(C(=O)NCC(=O)N2CCN(c3nc(-c4cnc(N)nc4C(F)F)nc(N4CCOCC4)n3)CC2)CC1 | binding, competition with immobilised ligand | 1 µM | 97% |
| O=C(NCC1CCOCC1)c1n[nH]cc1NC(=O)c1c(F)cccc1F | binding, competition with immobilised ligand | 1 µM | 99% |
| C[C@@H]1CCN(c2nccc(-c3cnn4ncccc34)n2)C1 | binding | 1 µM | 92% |
| C[C@@H]1CN(c2cc(-c3nn(C)c4ccc(OC5(C)CC5)cc34)ncn2)C[C@H](C)O1 | cell-free assay, competition with immobilised ligand | 1 µM | 92% |
| C[C@@H](c1ccc(-n2cnc3c(N)ncnc32)cc1)N1CCc2nn(C)c(Cc3ccccc3)c2C1=O | binding, competition with immobilised ligand | 0.1 µM | 90% |
| CN(CCCC(F)(F)F)c1nccc(-c2cnn3ncccc23)n1 | binding | 1 µM | 100% |
| O=C(NCCCN1CCOCC1)c1ccc(Nc2ncc(Cl)c(-c3ccc(Cl)s3)n2)cc1 | binding, competition with immobilised ligand | 1 µM | 100% |
| CCN1CCN(Cc2ccc(C(=O)Nc3ccc(C)c(Oc4ccc5c(c4)CC(=O)N5)c3)cc2C(F)(F)F)CC1 | binding, competition with immobilised ligand | 1 µM | 100% |
| CN(c1nccc(-c2cnn3ncccc23)n1)C1CC1 | binding | 1 µM | 100% |
| C[C@H](c1cccc(C#N)c1)n1cc(Cl)cc(C(N)=O)c1=N | cell-free assay, competition with immobilised ligand | 1 µM | 100% |
| c1cnn2ncc(-c3ccnc(N4CCC45COC5)n3)c2c1 | binding | 1 µM | 84% |
| CO[C@@H](C)c1c(Nc2ccc([C@@H](N(C)C(=O)C3CCS(=O)(=O)CC3)C(F)(F)F)cc2)cnc2cc(Cl)nn12 | cell-free assay, competition with immobilised ligand | 1 µM | 97% |
| CN(C)c1nccc(-c2cnn3ncccc23)n1 | binding | 1 µM | 56% |
| CN([C@@H]1CCc2c(CC(=O)O)c3cc(S(C)(=O)=O)ccc3n2C1)S(=O)(=O)c1ccc(F)cc1 | cell-free assay, competition with immobilised ligand | 1 µM | 100% |
